In ChEMBL document CHEMBL1138528, “Discovery of tetrasubstituted imidazolines as potent and selective neuropeptide Y Y5 receptor antagonists: reduced human ether-a-go-go related gene potassium channel binding affinity and potent antiobesity effect” (J Med Chem, 2009):
One block for each compound: values may come before it.

Assays:
[1] = Octanol-water distribution coefficient, log D at pH 7.4; format: physicochemical
[2] = Metabolic stability in rat hepatocytes assessed as hepatic clearance by serum incubation method; format: ADME, cell-based, Liver, Hepatocyte
[3] = biological target: T1, Neuropeptide Y receptor type 5 (Homo sapiens, UniProt Q15761); experiment: Displacement of [125I]PYY from human recombinant neuropeptide Y5 receptor expressed in mouse LMtk- cells; format: cell-based
T1 sequence (Q15761 whole entry): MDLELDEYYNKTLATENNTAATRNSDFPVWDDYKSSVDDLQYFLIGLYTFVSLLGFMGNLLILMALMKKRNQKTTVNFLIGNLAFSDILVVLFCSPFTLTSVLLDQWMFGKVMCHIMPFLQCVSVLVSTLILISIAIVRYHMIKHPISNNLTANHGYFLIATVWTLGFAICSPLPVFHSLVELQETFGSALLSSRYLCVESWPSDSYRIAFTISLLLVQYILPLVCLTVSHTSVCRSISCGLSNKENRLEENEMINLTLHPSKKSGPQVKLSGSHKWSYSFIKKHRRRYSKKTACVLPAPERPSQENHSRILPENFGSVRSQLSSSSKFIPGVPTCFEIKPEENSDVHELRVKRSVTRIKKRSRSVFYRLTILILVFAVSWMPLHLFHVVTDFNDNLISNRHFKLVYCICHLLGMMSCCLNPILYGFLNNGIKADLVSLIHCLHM

[4] = biological target: Voltage-gated inwardly rectifying potassium channel KCNH2 (Homo sapiens, UniProt Q12809);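 note: radioligand displacement binding to human ERG expressed in HEK293 cells, using a [35S]-labelled spiro-benzopyran-piperidine methanesulfonamide as the displaced ligand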
[5] = Ratio of drug level from brain to plasma in Sprague-Dawley rat at 10 mg/kg, po after 2 hrs; format: ADME, organism-based; design: dose 10 mg/kg, route oral
How it was run: (§1)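 Male SD rats (7-10 weeks, 200-400 g) dosed orally at 10 mg/kg in 0.5% methylcellulose; at 2 h aortic blood taken under isoflurane. Plasma, brain homogenate (sonicated in water) and CSF deproteinized with 3-fold ethanol plus internal standard, -20 °C 20 min, centrifuged; LC/MS/MS with relative calibration curve. Mean, n = 2-3.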

[6] = Plasma concentration in Sprague-Dawley rat at 10 mg/kg, po after 2 hrs; format: ADME, organism-based; design: dose 10 mg/kg, route oral; how it was run: as §1
[7] = Drug level in Sprague-Dawley rat cerebrospinal fluid at 10 mg/kg, po after 2 hrs; format: ADME, organism-based; design: dose 10 mg/kg, route oral; conditions: Sprague-Dawley, cerebrospinal fluid, read-out: Drug uptake; how it was run: as §1
[8] = test system: Brain; experiment: Drug level in Sprague-Dawley rat brain at 10 mg/kg, po after 2 hrs; format: ADME, organism-based; design: dose 10 mg/kg, route oral; conditions: in vivo; how it was run: as §1
[9] = Ratio of drug level from cerebrospinal fluid to brain in Sprague-Dawley rat at 10 mg/kg, po after 2 hrs; format: ADME, organism-based, CSF/Brain; design: dose 10 mg/kg, route oral; conditions: in vivo

Chain of Voltage-gated inwardly rectifying potassium channel KCNH2 (Q12809 whole entry): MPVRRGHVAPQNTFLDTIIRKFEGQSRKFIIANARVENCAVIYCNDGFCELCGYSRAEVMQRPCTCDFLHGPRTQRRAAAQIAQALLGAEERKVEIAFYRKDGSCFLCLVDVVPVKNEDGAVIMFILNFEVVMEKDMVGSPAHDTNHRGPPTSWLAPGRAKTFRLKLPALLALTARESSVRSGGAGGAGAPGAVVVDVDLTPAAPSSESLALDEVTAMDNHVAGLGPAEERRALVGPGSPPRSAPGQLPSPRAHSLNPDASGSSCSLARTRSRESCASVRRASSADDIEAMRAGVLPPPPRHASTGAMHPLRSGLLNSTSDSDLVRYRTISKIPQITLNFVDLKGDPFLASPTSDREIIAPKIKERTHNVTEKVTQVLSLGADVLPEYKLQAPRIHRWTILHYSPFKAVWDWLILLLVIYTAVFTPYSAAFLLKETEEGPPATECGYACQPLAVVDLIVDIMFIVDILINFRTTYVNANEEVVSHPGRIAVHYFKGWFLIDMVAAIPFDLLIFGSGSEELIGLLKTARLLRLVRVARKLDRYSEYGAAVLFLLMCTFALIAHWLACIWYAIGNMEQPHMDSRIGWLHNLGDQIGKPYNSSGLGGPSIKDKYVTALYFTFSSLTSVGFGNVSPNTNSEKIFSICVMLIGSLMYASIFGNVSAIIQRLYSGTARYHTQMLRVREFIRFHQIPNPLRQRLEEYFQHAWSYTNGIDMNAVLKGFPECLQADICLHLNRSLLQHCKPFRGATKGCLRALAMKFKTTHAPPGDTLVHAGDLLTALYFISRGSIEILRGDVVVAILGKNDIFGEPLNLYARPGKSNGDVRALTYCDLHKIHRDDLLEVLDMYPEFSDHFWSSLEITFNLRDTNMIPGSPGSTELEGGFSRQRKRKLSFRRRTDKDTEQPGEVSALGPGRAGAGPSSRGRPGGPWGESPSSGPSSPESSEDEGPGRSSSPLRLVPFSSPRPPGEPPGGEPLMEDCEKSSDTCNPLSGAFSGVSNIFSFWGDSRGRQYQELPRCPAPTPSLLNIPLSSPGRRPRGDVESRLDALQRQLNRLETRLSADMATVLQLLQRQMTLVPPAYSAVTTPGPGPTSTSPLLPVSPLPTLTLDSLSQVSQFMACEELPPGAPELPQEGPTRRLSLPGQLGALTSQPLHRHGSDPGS

SMILES: C[C@@H]1NC(c2cc(C(N)=O)ccn2)=N[C@@]1(c1ccc(F)cc1)c1ccc(F)nc1
- logD [1]: 2.4
- CLhep predicted [2]: 7 mL/min/kg
- Ki [3]: 5.1 nM

SMILES: C[C@@H]1NC(c2cc(C#N)ccn2)=NC1(c1ccc(F)nc1)c1ccc(F)nc1
- logD [1]: 2.2
- IC50 [4]: > 10000 nM
- CLhep predicted [2]: 52 mL/min/kg
- Ki [3]: 3.1 nM

SMILES: C[C@@H]1NC(c2cccc(=O)[nH]2)=N[C@@]1(c1ccc(F)cc1)c1ccc(F)nc1
- Kp at 2 h [5]: 0.1
- logD [1]: 2.4
- concentration at 2 h [6]: 3700 nM
- concentration at 2 h [7]: 50 nM
- Drug uptake [8]: 0.36 nmol/g

SMILES: Fc1ccc(C2(c3ccc(F)cc3)CNC(c3cnccn3)=N2)cc1
- logD [1]: 3.5
- Drug uptake [8]: 5.9 nmol/g
- IC50 [4]: 3400 nM
- CLhep predicted [2]: 51 mL/min/kg
- Ki [3]: 4.3 nM
- Ratio [9]: 0.011

SMILES: C[C@@H]1NC(c2cc(C#N)ccn2)=N[C@@]1(c1ccc(F)cc1)c1ccc(=O)[nH]c1
- Ki [3]: 145 nM

SMILES: C[C@@H]1NC(c2cccc(C#N)n2)=N[C@@]1(c1ccc(F)cc1)c1ccc(F)nc1
- logD [1]: 3.3
- IC50 [4]: 6930 nM
- CLhep predicted [2]: 13 mL/min/kg
- Ki [3]: 5.9 nM

SMILES: C[C@H]1NC(c2cc(C#N)ccn2)=NC1(c1ccc(F)cc1)c1ccc(F)cc1
- Ki [3]: 300 nM

SMILES: C[C@@H]1NC(c2cncc(C#N)c2)=N[C@@]1(c1ccc(F)cc1)c1ccc(F)nc1
- Kp at 2 h [5]: 1.2
- logD [1]: 2.9
- concentration at 2 h [6]: 4400 nM
- concentration at 2 h [7]: 460 nM
- Drug uptake [8]: 5.3 nmol/g
- IC50 [4]: > 10000 nM
- CLhep predicted [2]: 12 mL/min/kg
- Ki [3]: 3.2 nM
- Ratio [9]: 0.087

SMILES: C[C@@H]1NC(c2nccc(C#N)n2)=N[C@@]1(c1ccc(F)cc1)c1ccc(F)nc1
- logD [1]: 2.2
- CLhep predicted [2]: 30 mL/min/kg
- Ki [3]: 3.6 nM

SMILES: C[C@@H]1NC(c2nccs2)=N[C@@]1(c1ccc(F)cc1)c1ccc(F)nc1
- logD [1]: 3
- IC50 [4]: > 10000 nM
- Ki [3]: 4.1 nM

SMILES: C[C@@H]1NC(c2cc(C#N)ccn2)=N[C@]1(c1ccc(F)cc1)c1ccc(F)nc1
- logD [1]: 2.9
- CLhep predicted [2]: 56 mL/min/kg

SMILES: CCC[C@@H]1NC(c2cc(C#N)ccn2)=NC1(c1ccc(F)cc1)c1ccc(F)cc1
- IC50 [4]: 490 nM
- Ki [3]: 8.6 nM

SMILES: N#Cc1cccc(C2=NC(c3ccc(F)cc3)(c3ccc(F)cc3)CN2)c1
- Drug uptake [8]: 8.1 nmol/g
- Ratio [9]: 0.003

Further compounds by falling Ki [3], results first:

- Kp at 2 h [5]: 2.1
- logD [1]: 3.4
- concentration at 2 h [6]: 1100 nM
- concentration at 2 h [7]: 57 nM
- Drug uptake [8]: 2.3 nmol/g
- CLhep predicted [2]: 11 mL/min/kg
- Ki [3]: 3 nM
- Ratio [9]: 0.025
SMILES: N#Cc1ccnc(C2=NC(c3ccc(F)cc3)(c3ccc(F)cc3)[C@H](CO)N2)c1
- IC50 [4]: 6100 nM

- Ki [3]: 2.6 nM
SMILES: CC[C@@H]1NC(c2cc(C#N)ccn2)=NC1(c1ccc(F)cc1)c1ccc(F)cc1
- IC50 [4]: 490 nM

- logD [1]: 3.6
- CLhep predicted [2]: 58 mL/min/kg
- Ki [3]: 2.5 nM
SMILES: COc1ccnc(C2=N[C@@](c3ccc(F)cc3)(c3ccc(F)nc3)[C@H](C)N2)c1

- logD [1]: 2.9
- CLhep predicted [2]: 6 mL/min/kg
- Ki [3]: 2.5 nM
SMILES: C[C@@H]1NC(c2cccc(S(C)(=O)=O)c2)=N[C@@]1(c1ccc(F)cc1)c1ccc(F)nc1
- IC50 [4]: > 10000 nM

- logD [1]: 2.5
- CLhep predicted [2]: 42 mL/min/kg
- Ki [3]: 2.2 nM
SMILES: C[C@@H]1NC(c2cnccn2)=N[C@@]1(c1ccc(F)cc1)c1ccc(F)nc1

- logD [1]: 4
- Drug uptake [8]: 6.4 nmol/g
- CLhep predicted [2]: 12 mL/min/kg
- Ki [3]: 2 nM
- Ratio [9]: 0.004
SMILES: N#Cc1ccnc(C2=NC(c3ccc(F)cc3)(c3ccc(F)cc3)CN2)c1
- IC50 [4]: 101 nM

- logD [1]: 3.1
- CLhep predicted [2]: 58 mL/min/kg
- Ki [3]: 2 nM
SMILES: C[C@@H]1NC(c2cnsn2)=N[C@@]1(c1ccc(F)cc1)c1ccc(F)nc1

- logD [1]: 3.7
- CLhep predicted [2]: 57 mL/min/kg
- Ki [3]: 1.9 nM
SMILES: C[C@@H]1NC(c2cnccn2)=NC1(c1ccc(F)cc1)c1ccc(F)cc1
- IC50 [4]: > 10000 nM

- logD [1]: 3.8
- CLhep predicted [2]: 58 mL/min/kg
- Ki [3]: 1.8 nM
SMILES: C[C@@H]1NC(c2cc(Cl)ccn2)=N[C@@]1(c1ccc(F)cc1)c1ccc(F)nc1

- logD [1]: 3.5
- CLhep predicted [2]: 44 mL/min/kg
- Ki [3]: 1.1 nM
SMILES: COc1ccc([C@]2(c3ccc(F)cc3)N=C(c3cc(C#N)ccn3)N[C@H]2C)cn1

- logD [1]: 4.1
- CLhep predicted [2]: 28 mL/min/kg
- Ki [3]: 1 nM
SMILES: C[C@@H]1NC(c2cc(C#N)ccn2)=NC1(c1ccc(F)cc1)c1ccc(F)cc1

- Kp at 2 h [5]: 0.9
- logD [1]: 3.2
- concentration at 2 h [6]: 3700 nM
- concentration at 2 h [7]: 220 nM
- Drug uptake [8]: 3.2 nmol/g
- CLhep predicted [2]: 13 mL/min/kg
- Ki [3]: 1 nM
- Ratio [9]: 0.069
SMILES: C[C@@H]1NC(c2ccnc(C#N)c2)=N[C@@]1(c1ccc(F)cc1)c1ccc(F)nc1
- IC50 [4]: > 10000 nM

- Kp at 2 h [5]: 2.3
- logD [1]: 3.6
- concentration at 2 h [6]: 2600 nM
- concentration at 2 h [7]: 130 nM
- Drug uptake [8]: 6.1 nmol/g
- CLhep predicted [2]: 9 mL/min/kg
- Ki [3]: 0.8 nM
SMILES: C[C@@H]1NC(c2cccc(C#N)c2)=N[C@@]1(c1ccc(F)cc1)c1ccc(F)nc1
